≈ marks a conversion by molar mass, not a printed value.
Key:
Format in all cases: functional
[1] = system: Staphylococcus aureus; experiment: Antibacterial activity against Staphylococcus aureus ATCC 25923 by broth microdilution method
[2] = system: Staphylococcus aureus; experiment: Antibacterial activity against methicillin-resistant Staphylococcus aureus ATCC 700699 by broth microdilution method; settings: Mu50
[3] = system: Staphylococcus aureus; experiment: Antibacterial activity against Staphylococcus aureus ATCC 29213 by broth microdilution method
[4] = system: Escherichia coli; experiment: Antibacterial activity against Escherichia coli ATCC 9637 by broth microdilution method; settings: W
Procedure, shortened: (§1)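 Bacteria were tested by the NCCLS method in Mueller Hinton broth, with gentamicin and norfloxacin as reference drugs.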

[5] = system: Pseudomonas aeruginosa; experiment: Antibacterial activity against Pseudomonas aeruginosa ATCC BAA-427 by broth microdilution method; procedure, shortened: as §1
[6] = system: Klebsiella pneumoniae; experiment: Antibacterial activity against Klebsiella pneumoniae ATCC 27736 by broth microdilution method; procedure, shortened: as §1
[7] = system: Candida albicans; experiment: Anti-fungal activity against Candida albicans after 48 hrs by broth microdilution method
[8] = system: Cryptococcus neoformans; experiment: Anti-fungal activity against Cryptococcus neoformans after 48 hrs by broth microdilution method
[9] = system: Sporothrix schenckii; experiment: Anti-fungal activity against Sporothrix schenckii after 48 hrs by broth microdilution method
[10] = system: Trichophyton mentagrophytes; experiment: Anti-fungal activity against Trichophyton mentagrophytes after 48 hrs by broth microdilution method
[11] = system: Aspergillus fumigatus; experiment: Anti-fungal activity against Aspergillus fumigatus after 48 hrs by broth microdilution method
[12] = system: Candida parapsilosis; experiment: Anti-fungal activity against Candida parapsilosis ATCC 22019 after 48 hrs by broth microdilution method; settings: Lodderomyces parapsilosis, ATCC 22019, 48 h
[13] = system: Plasmodium falciparum; experiment: Antimalarial activity against chloroquine-sensitive Plasmodium falciparum 3D7 after 72 hrs by SYBR Green-1 staining based fluorescence assay; settings: 3D7, 72 h

| Structure (SMILES) | IC50 [1] [µg/mL] | MIC [1] [µg/mL] | IC50 [2] [µg/mL] | MIC [2] [µg/mL] | IC50 [3] [µg/mL] | MIC [3] [µg/mL] | IC50 [4] [µg/mL] | MIC [4] [µg/mL] | IC50 [5] [µg/mL] | MIC [5] [µg/mL] | IC50 [6] [µg/mL] | MIC [6] [µg/mL] | MIC [7] [µg/mL] | IC50 [8] [µg/mL] | MIC [8] [µg/mL] | IC50 [9] [µg/mL] | MIC [9] [µg/mL] | IC50 [10] [µg/mL] | MIC [10] [µg/mL] | IC50 [11] [µg/mL] | further results |
| --- | --- | --- | --- | --- | --- | --- | --- | --- | --- | --- | --- | --- | --- | --- | --- | --- | --- | --- | --- | --- | --- |
| O=c1c2ccccc2sn1-c1ccccc1-n1sc2ccccc2c1=O | 10 (≈ 26.6 µM) | 18 (≈ 47.8 µM) | 4.7 (≈ 12.5 µM) | 10.2 (≈ 27.1 µM) | 6.3 (≈ 16.7 µM) | 6.5 (≈ 17.3 µM) | > 50 | > 50 | > 50 | > 50 | > 50 | > 50 | 25 (≈ 66.4 µM) | 13.7 (≈ 36.4 µM) | 14.4 (≈ 38.3 µM) | > 50 | > 50 | 12.5 (≈ 33.2 µM) | 13.6 (≈ 36.1 µM) | > 50 | IC50 [7]: 14.2 µg/mL (≈ 37.7 µM); MIC [11]: > 50 µg/mL; IC50 [12]: 15.2 µg/mL (≈ 40.4 µM); MIC [12]: 17.1 µg/mL (≈ 45.4 µM); IC50 [13]: > 2 µM |
| O=c1c2ccccc2sn1C1CCCCC1 | 6.8 (≈ 29.1 µM) | 9.8 (≈ 42 µM) | 1 (≈ 4.29 µM) | 2.5 (≈ 10.7 µM) | 4.6 (≈ 19.7 µM) | 7.1 (≈ 30.4 µM) | > 50 | > 50 | > 50 | > 50 | > 50 | > 50 | 0.5 (≈ 2.14 µM) | 1 (≈ 4.29 µM) | 1.3 (≈ 5.57 µM) | 0.4 (≈ 1.71 µM) | 0.6 (≈ 2.57 µM) | 0.7 (≈ 3 µM) | 1 (≈ 4.29 µM) | 0.4 (≈ 1.71 µM) | MIC [11]: 3.7 µg/mL (≈ 15.9 µM); IC50 [12]: 0.7 µg/mL (≈ 3 µM); MIC [12]: 0.9 µg/mL (≈ 3.86 µM); IC50 [13]: > 2 µM |
| COC(=O)[C@@H](NC(=O)[C@H](C(C)C)n1sc2ccccc2c1=O)C(C)C | > 50 | > 50 | > 50 | > 50 | > 50 | > 50 | > 50 | > 50 | > 50 | > 50 | > 50 | > 50 | > 50 | > 50 | > 50 | > 50 | > 50 | > 50 | > 50 | > 50 | IC50 [7]: > 50 µg/mL; MIC [11]: > 50 µg/mL; IC50 [12]: > 50 µg/mL; MIC [12]: > 50 µg/mL; IC50 [13]: > 2 µM |
| C[C@@H](c1ccccc1)n1sc2ccccc2c1=O | 6.8 (≈ 26.6 µM) | 10.2 (≈ 39.9 µM) | 1 (≈ 3.92 µM) | 1.9 (≈ 7.44 µM) | 4.6 (≈ 18 µM) | 8.5 (≈ 33.3 µM) | > 50 | > 50 | > 50 | > 50 | > 50 | > 50 | 1 (≈ 3.92 µM) | 1 (≈ 3.92 µM) | 2.9 (≈ 11.4 µM) | 0.4 (≈ 1.57 µM) | 1.6 (≈ 6.27 µM) | 0.7 (≈ 2.74 µM) | 0.4 (≈ 1.57 µM) | 0.4 (≈ 1.57 µM) | IC50 [7]: 0.5 µg/mL (≈ 1.96 µM); MIC [11]: 6.5 µg/mL (≈ 25.5 µM); IC50 [12]: 0.7 µg/mL (≈ 2.74 µM); MIC [12]: 2.1 µg/mL (≈ 8.22 µM); IC50 [13]: > 2 µM |

Reference: ChEMBL document CHEMBL3994637, “Broad spectrum anti-infective properties of benzisothiazolones and the parallels in their anti-bacterial and anti-fungal effects” (Bioorg Med Chem Lett, 2017)
